Laboratory results: ChEMBL document CHEMBL4765315, “Discovery of IAP-recruiting BCL-X PROTACs as potent degraders across multiple cancer cell lines” (Eur J Med Chem, 2020)
Activity calls are given as the source filed them. No cut-off for these calls is given here.

Legend:
[1] = system: Bcl-2-like protein 1/E3 ubiquitin-protein ligase XIAP (Homo sapiens); experiment: Protac activity at BCL-XL/XIAP E3 ligase in human MyLa1929 cells assessed as degradation of BCL-XL by measuring remaining protein at 500 nM measured after 16 hrs by Western blot analysis (reference value: 100%)
[2] = Antiproliferative activity against human MyLa1929 cells assessed as cell viability measured after 72 hrs by MTS assay; format: functional, cell-based
Procedure, shortened: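 MTS tetrazolium read-out of viability after 72 h continuous exposure. MyLa 1929 seeded at 1×10^5 cells per well; EC50/IC50 fitted from concentration–response curves. For MyLa 1929, values are means of at least two independent experiments.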

MOLT-4 = experiment: Antiproliferative activity against human MOLT-4 cells assessed as cell viability measured after 72 hrs by MTS assay; format: functional, cell-based
[3] = target: Protein cereblon/Bcl-2-like protein 1 (Homo sapiens) (UniProt Q07817+Q96SW2); experiment: Protac activity at BCL-XL/CRBN in human MyLa1929 cells assessed as degradation of BCL-XL at 0.01 to 3 uM measured after 16 hrs by western blot analysis; format: cell-based; details: dose 0.01-3 µM
Procedure, shortened: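 MyLa 1929 cells treated 16 h with compound (single 500 nM or concentration series), then harvested for immunoblot. Membranes blocked in 5% milk/TBS-Tween, primary antibody overnight at 4 °C, HRP secondary, ECL detection. BCL-XL band normalized to β-actin by densitometry; reported as % protein remaining versus vehicle.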

Platelet = experiment: Cytotoxicity against human platelet assessed as cell viability measured after 48 hrs by MTS assay
[4] = Selectivity ratio of IC50 for human platelets to IC50 for human MyLa1929 cells
Procedure, shortened: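 Platelets were isolated from platelet-rich plasma in acid citrate buffer with PGE1 (1 µM) and apyrase (0.2 units/mL) at final concentration. They were adjusted to 2 × 10^8/mL in HEPES Tyrode's buffer with 10% FBS, PGE1 and apyrase, then treated for 48 h and read by MTS. MyLa 1929 cells (1×10^5 per well) were treated for 72 h and read by MTS, with IC50 from at least two independent experiments. The ratio is platelet IC50 over MyLa 1929 IC50.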

WI-38 = experiment: Cytotoxicity against human WI-38 cells assessed as cell viability measured after 72 hrs by MTS assay; format: cell-based; details: WI-38, 72 h
[5] = Homo sapiens, MyLa1929, 72 h, read-out: IC50

Sequence of Protein cereblon/Bcl-2-like protein 1 (Homo sapiens) (Q07817 whole entry, looked up): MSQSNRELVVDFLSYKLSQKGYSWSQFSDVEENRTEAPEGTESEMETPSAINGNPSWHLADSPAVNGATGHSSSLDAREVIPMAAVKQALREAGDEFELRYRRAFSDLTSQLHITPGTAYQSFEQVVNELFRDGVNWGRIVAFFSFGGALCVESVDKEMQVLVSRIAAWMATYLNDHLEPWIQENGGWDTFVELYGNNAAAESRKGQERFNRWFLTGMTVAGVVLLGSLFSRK
Sequence of Protein cereblon/Bcl-2-like protein 1 (Homo sapiens) (Q96SW2 whole entry, looked up): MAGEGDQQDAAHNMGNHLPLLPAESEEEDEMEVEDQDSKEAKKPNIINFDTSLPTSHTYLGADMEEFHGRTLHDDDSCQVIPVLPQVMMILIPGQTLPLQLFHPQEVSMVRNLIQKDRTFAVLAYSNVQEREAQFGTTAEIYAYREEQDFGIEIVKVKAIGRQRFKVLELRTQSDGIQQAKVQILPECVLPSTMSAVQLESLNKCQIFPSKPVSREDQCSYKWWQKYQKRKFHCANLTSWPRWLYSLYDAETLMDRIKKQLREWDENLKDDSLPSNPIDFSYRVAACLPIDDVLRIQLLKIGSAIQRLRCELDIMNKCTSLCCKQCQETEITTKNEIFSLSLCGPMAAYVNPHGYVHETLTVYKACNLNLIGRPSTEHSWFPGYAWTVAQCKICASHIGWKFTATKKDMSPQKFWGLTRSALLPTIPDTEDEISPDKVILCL

| SMILES | Remaining BCL-XL protein [1] | IC50 [2, 5] | other results |
| --- | --- | --- | --- |
| CN[C@@H](C)C(=O)N[C@@H](C(=O)N1CCC[C@H]1c1nc(C(=O)c2cccc(OCCOCCOCCOCc3cn(CCCC(=O)N4CCN(CC[C@H](CSc5ccccc5)Nc5ccc(S(=O)(=O)NC(=O)c6ccc(N7CCN(CC8=C(c9ccc(Cl)cc9)CCC(C)(C)C8)CC7)cc6)cc5S(=O)(=O)C(F)(F)F)CC4)nn3)c2)cs1)C1CCCCC1 | 59% | 147 nM |  |
| CN(CCOCCOCCOCCNc1cccc2c1C(=O)N(C1CCC(=O)NC1=O)C2=O)CC[C@H](CSc1ccccc1)Nc1ccc(S(=O)(=O)NC(=O)c2ccc(N3CCN(CC4=C(c5ccc(Cl)cc5)CCC(C)(C)C4)CC3)cc2)cc1S(=O)(=O)C(F)(F)F (stereo partly specified) |  |  | Activity (MOLT-4): Active; IC50 ([2]; myla1929): Active |
| CN[C@@H](C)C(=O)N[C@H]1CCO[C@H]2CC(C)(C)[C@@H](C(=O)N[C@@H]3CCCc4cc(O)ccc43)N2C1=O |  | > 10000 nM |  |
| CN[C@@H](C)C(=O)N[C@@H](C(=O)N1CCC[C@H]1c1nc(C(=O)c2cccc(OCCOCCOCCOCCOCC(=O)N3CCN(CC[C@H](CSc4ccccc4)Nc4ccc(S(=O)(=O)NC(=O)c5ccc(N6CCN(CC7=C(c8ccc(Cl)cc8)CCC(C)(C)C7)CC6)cc5)cc4S(=O)(=O)C(F)(F)F)CC3)c2)cs1)C1CCCCC1 | 29% | 75 nM |  |
| O=C1CCC(N2C(=O)c3cccc(NCCOCCOCc4cn(CCCC(=O)N5CCN(CC#Cc6ccc(OCCCc7sc(N8CCc9cccc(C(=O)Nc%10nc%11ccccc%11s%10)c9C8)nc7C(=O)O)c(F)c6)CC5)nn4)c3C2=O)C(=O)N1 (stereo unspecified) |  |  | Activity [3]: Active; Activity (MOLT-4): Active; IC50 ([2]; myla1929): Active |
| CC1(C)CCC(c2ccc(Cl)cc2)=C(CN2CCN(c3ccc(C(=O)NS(=O)(=O)c4ccc(N[C@H](CCN5CCOCC5)CSc5ccccc5)c(S(=O)(=O)C(F)(F)F)c4)cc3)CC2)C1 [NAVITOCLAX] |  | 50 nM | IC50 (Platelet): 189 nM; Ratio IC50 [4]: 137; IC50 (WI-38): 8060 nM |

Further lines, with some results ahead:

| Remaining BCL-XL protein [1] | SMILES | IC50 [2, 5] | other results |
| --- | --- | --- | --- |
| 55% | CN[C@@H](C)C(=O)N[C@@H](C(=O)N1CCC[C@H]1c1nc(C(=O)c2cccc(OCCCC(=O)N3CCN(CC[C@H](CSc4ccccc4)Nc4ccc(S(=O)(=O)NC(=O)c5ccc(N6CCN(CC7=C(c8ccc(Cl)cc8)CCC(C)(C)C7)CC6)cc5)cc4S(=O)(=O)C(F)(F)F)CC3)c2)cs1)C1CCCCC1 | 997 nM |  |
| 104% | CN[C@@H](C)C(=O)N[C@@H](C(=O)N1CCC[C@H]1c1nc(C(=O)c2cccc(OCCCCCC(=O)N3CCN(CC[C@H](CSc4ccccc4)Nc4ccc(S(=O)(=O)NC(=O)c5ccc(N6CCN(CC7=C(c8ccc(Cl)cc8)CCC(C)(C)C7)CC6)cc5)cc4S(=O)(=O)C(F)(F)F)CC3)c2)cs1)C1CCCCC1 | > 10000 nM |  |
| 80% | CN[C@@H](C)C(=O)N[C@@H](C(=O)N1CCC[C@H]1c1nc(C(=O)c2cccc(OCCCCC(=O)N3CCN(CC[C@H](CSc4ccccc4)Nc4ccc(S(=O)(=O)NC(=O)c5ccc(N6CCN(CC7=C(c8ccc(Cl)cc8)CCC(C)(C)C7)CC6)cc5)cc4S(=O)(=O)C(F)(F)F)CC3)c2)cs1)C1CCCCC1 | 1960 nM |  |
| 108% | CN[C@@H](C)C(=O)N[C@@H](C(=O)N1CCC[C@H]1c1nc(C(=O)c2cccc(OCCCCCCC(=O)N3CCN(CC[C@H](CSc4ccccc4)Nc4ccc(S(=O)(=O)NC(=O)c5ccc(N6CCN(CC7=C(c8ccc(Cl)cc8)CCC(C)(C)C7)CC6)cc5)cc4S(=O)(=O)C(F)(F)F)CC3)c2)cs1)C1CCCCC1 | > 10000 nM |  |
| 31% | CN[C@@H](C)C(=O)N[C@@H](C(=O)N1CCC[C@H]1c1nc(C(=O)c2cccc(OCCOCCOCc3cn(CCCC(=O)N4CCN(CC[C@H](CSc5ccccc5)Nc5ccc(S(=O)(=O)NC(=O)c6ccc(N7CCN(CC8=C(c9ccc(Cl)cc9)CCC(C)(C)C8)CC7)cc6)cc5S(=O)(=O)C(F)(F)F)CC4)nn3)c2)cs1)C1CCCCC1 | 157 nM |  |
| 60% | CN[C@@H](C)C(=O)N[C@@H](C(=O)N1CCC[C@H]1c1nc(C(=O)c2cccc(OCCOCCOCC(=O)N3CCN(CC[C@H](CSc4ccccc4)Nc4ccc(S(=O)(=O)NC(=O)c5ccc(N6CCN(CC7=C(c8ccc(Cl)cc8)CCC(C)(C)C7)CC6)cc5)cc4S(=O)(=O)C(F)(F)F)CC3)c2)cs1)C1CCCCC1 | 143 nM |  |
